Data on 51 compounds can be found in PubChem BioAssay AID623899 (Broad Institute, 2012).

Where “and” joins values, the source holds several entries; their conditions need not be identical. Identical values can stand only once. Calls of active or inactive are those of the source.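 Rule for the calls: active = falling signal with AC50 at or below twice the highest valid dose tested for that sample; inconclusive = flat curve at 30 to 70% inhibition, or unreliable fit; inactive = the rest.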

Tested on in one experiment: not listed separately
The experiment can be described thus: single-agent C. albicans CaCi-2 growth inhibition, dose response, CaCi-2 strain, dry powder, plate reader, set 2 (AID 623899). The settings on record: C. albicans CaCi-2 growth, Alamar Blue fluorescence, 48 h; at 26 µM (top of the series). The essentials: (§1)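 Benchmarks: Amphotericin 10 µM positive control | Test system: C. albicans CaCi-2, a fluconazole-resistant clinical isolate | Input: Inoculum OD600 0.00015 | Doses: Pinned compound, dose-response series | Buffer or medium: Defined RPMI 1640 medium with MOPS | Schedule: 48 h compound exposure at 37 °C, dye 2 h | Measured by: Alamar Blue fluorescence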
For `CCOC(=O)N1C(=S)NC(=O)C12CCCCC2`, the activity change, negative = inhibition was 6.84% (inactive).
As for `Cc1ccc(N2C(=S)NC(=O)C23CCC3)cc1`, the activity change, negative = inhibition is -14.6% (inactive).
Regarding `CCCC(=O)N1C(=O)C2(CCCCC2)N(c2ccc(C)cc2)C1=S`, the activity change, negative = inhibition is 15.2% (inactive).
With `Cc1ccc(N2C(=S)N(C)C(=O)C23CCCCC3)cc1`, the activity change, negative = inhibition was -8.14% (inactive) and -15.3% (inactive).
Same read-out and setting: then `Cc1ccc(N2C(=O)C3(CCCCC3)NC2=S)cc1`, with 9.21% (inactive); and `O=C1NC(=S)N(c2ccc(F)cc2)C12CCCCC2`, with -13.4% (inactive).
In the case of `CCOC(=O)N1C(=S)N(c2ccc(C)cc2)C2(CCCCC2)C1=NCc1ccccc1`, the activity change, negative = inhibition was 3.84% (inactive).
The same measure, in the same setting: for `Cc1ccc(N2C(=S)NC(=O)C23CCOCC3)cc1` the value was -17.4% (inactive); for `Cc1ccc(N2C(=S)N(C(=O)Oc3ccccc3)C(=O)C23CCCCC3)cc1`, 9.01% (inactive).
On to `CCOC(=O)N1C(=S)N(c2ccc(C)cc2)C(=O)C12CCCCC2`, for which the activity change, negative = inhibition is 6.88% (inactive).
In the case of `O=C1NC(=S)NC12CCCCC2`, the activity change, negative = inhibition was 4.86% (inactive).
Take `Cc1ccc(N2C(=O)N(C)C(=O)C23CCCCC3)cc1`: the activity change, negative = inhibition was 8.26% (inactive).
The same measure, in the same setting: for `Cc1ccc(N2C(=S)N(S(C)(=O)=O)C(=O)C23CCCCC3)cc1` the value was 8.47% (inactive); for `Cc1ccc(N2C(=O)C(=O)NC2=S)cc1`, 9.23% (inactive).
The same measure, in the same setting: for `Cc1ccc(N2C(=S)NC(=O)C2(C)C)cc1` the value was 2.43% (inactive).
Same read-out and setting: then `O=C1NC(=S)N(Cc2ccccc2)C12CCCCC2`, with 0.564% (inactive).
Turning to `Cc1ccc(N2CC(=O)NC2=O)cc1`, the activity change, negative = inhibition is -7.46% (inactive).
Still for that read-out and setting: for `CC(C)N1C(=S)NC(=O)C12CCCCC2` the value was -4.41% (inactive); for `CCOC(=O)N1C(=O)N(c2ccc(C)cc2)C2(CCCCC2)C1=O`, -28.5% (inactive); for `Cc1ccc(N2C(=S)NC(=O)C23CCCC3)cc1`, 7.79% (inactive).
For `CCOC(=O)N1C(=O)C2(CCCCC2)NC1=S`, the activity change, negative = inhibition is 0.477% (inactive).
The same measure, in the same setting: for `Cc1ccc(N2C(=O)NC(=O)C23CCCCC3)cc1` the value was 14.7% (inactive); for `CCCCN1C(=O)N(c2ccc(C)cc2)C2(CCCCC2)C1=O`, 9.77% (inactive); for `CCOC(=O)N1C(=O)C2(CCCCC2)N(c2ccc(C(C)C)cc2)C1=S`, -19.6% (inactive).
Still for that read-out and setting: for `CCOC(=O)N1C(=O)C2(CCCCC2)N(C(C)C)C1=S` the value was -20% (inactive).
With `Cc1ccc(N2CC(=O)NC2=S)cc1`, the activity change, negative = inhibition is -6.22% (inactive).
On the same count and under the same terms, then `CCOC(=O)N1C(=O)C(C)(C)N(c2ccc(C)cc2)C1=S`, with 17.8% (inactive).
Turning to `CCOC(=O)N1C(=O)C2(CCC2)N(c2ccc(C)cc2)C1=S`, the activity change, negative = inhibition was 18% (inactive).
Take `Cc1ccc(N2C(=S)N(C(=O)OCc3ccccc3)C(=O)C23CCCCC3)cc1`: the activity change, negative = inhibition was 1.35% (inactive).

Another experiment concerns C. albicans CaCi-2 growth, Alamar Blue fluorescence, 48 h. The experiment is described as above.
Details: not given
The method in brief:
as §1
A word on the AC50: it is the concentration at which the activity in the assay is half-maximal. `CC1/C=C/C=C\C=C\C=C\C=C\C=C\C=C\C(O[C@H]2OC(C)C(O)C(N)C2O)CC2OC(O)(CC(O)CC(O)C(O)CCC(O)CC(O)CC(=O)OC(C)C(C)C1O)CC(O)C2C(=O)O` (stereo partly specified): the AC50 was below 10 nM.
On the same count and under the same terms, then `COC(=O)N1C(=O)C2(CCCCC2)N(c2ccc(C)cc2)C1=S`, with 1890 nM.
Same read-out and setting: for `CCOC(=O)N1C(=O)C2(CCCCC2)N(c2ccc(Cl)cc2)C1=S` the value was below 100 nM.
The same measure, in the same setting: for `CCOC(=O)N1C(=O)C2(CCCCC2)N(c2ccc(C(F)(F)F)cc2)C1=S` the value was 841 nM.
Consider `CCOC(=O)N1C(=O)C2(CCCC2)N(c2ccc(C)cc2)C1=S`, for which the AC50 is 9790 nM.
For `O=C1NC(=S)N(c2ccccc2)C12CCCCC2`, the AC50 was > 52000 nM (inactive).
On the same count and under the same terms, for `CCOC(=O)N1C(=O)C2(CCCCC2)N(c2ccc(CC)cc2)C1=S` the value was 1900 nM; for `CCOC(=O)N1C(=O)C2(CCCCC2)N(c2ccc(F)cc2)C1=S`, below 100 nM; for `CCCCN1C(=O)N(c2ccc(C)cc2)C2(CCCCC2)C1=S`, > 52000 nM (inactive).
Turning to `CCOC(=O)N1C(=O)C2(CCCCC2)N(Cc2ccccc2)C1=S`, the concentration at half-maximal activity (AC50) was 3760 nM.
On the same count and under the same terms, for `CCOC(=O)N1C(=O)C2(CCCCC2)N(c2ccccc2C)C1=S` the value was 1200 nM; for `CCOC(=O)N1C(=O)C2(CCCCC2)N(c2ccc(C#N)cc2)C1=S`, below 100 nM; for `Cc1ccc(N2C(=S)N(C(=O)OC(C)C)C(=O)C23CCCCC3)cc1`, 8740 nM.
As for `Cc1ccc(N2C(=S)NC(=O)C23CCCCC3)cc1`, the AC50 was > 52000 nM (inactive).
In the case of `CCOC(=O)N1C(=O)C2(CCOCC2)N(c2ccc(C)cc2)C1=S`, the AC50 is 20600 nM.
`CCOC(=O)N1C(=O)C2(CCCCC2)N(c2cccc(C)c2)C1=S`: the AC50 is 189 nM.
As to `CCCOC(=O)N1C(=O)C2(CCCCC2)N(c2ccc(C)cc2)C1=S`, the half-maximal activity concentration (AC50) is 5900 nM.
The same measure, in the same setting: for `CCOC(=O)N1C(=O)C2(CCCCC2)N(c2ccc(C)cc2)C1=S` the value was 359 nM and 303 nM; for `CCOC(=O)N1C(=O)C2(CCCCC2)N(c2ccc(OC)cc2)C1=S`, 1780 nM.
On the same count and under the same terms, for `CCCc1ccc(N2C(=S)N(C(=O)OCC)C(=O)C23CCCCC3)cc1` the value was 6910 nM; for `CCOC(=O)N1C(=O)C2(CCCCC2)N(c2ccccc2)C1=S`, 148 nM; for `CCCCN1C(=O)C2(CCCCC2)N(c2ccc(C)cc2)C1=S`, > 52000 nM (inactive).
